# PP1 counter: counter-screen for PP5 inhibitors: inhibitors of human PP1-alpha | actives 0.9% (n = 320,000) | inhibition, % at 6.7 µM | AID 2235 | purified PP1alpha, OMFP fluorescence;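 active = inhibition above the mean inhibition of all tested compounds plus 3 SD, computed separately for each screening campaign, cut at about 15% in these data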
# Target sequence (P62136 whole entry, looked up): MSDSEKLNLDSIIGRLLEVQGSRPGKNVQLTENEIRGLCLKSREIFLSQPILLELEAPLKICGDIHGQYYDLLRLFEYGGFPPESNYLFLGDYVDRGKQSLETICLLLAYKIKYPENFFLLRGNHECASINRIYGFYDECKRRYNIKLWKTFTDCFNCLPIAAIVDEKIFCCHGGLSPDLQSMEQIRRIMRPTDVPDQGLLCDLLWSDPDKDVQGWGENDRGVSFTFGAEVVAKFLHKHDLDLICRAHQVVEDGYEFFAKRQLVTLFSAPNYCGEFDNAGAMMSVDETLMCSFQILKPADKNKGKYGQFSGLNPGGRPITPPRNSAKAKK
# AI-2 QS modul: modulates the Vibrio harveyi AI-2 quorum sensing system; Vibrio harveyi JMH597 AI-2 luminescence/OD600 ratio, 9 h; hits give low values; strain lacks LuxN and CqsS sensors; 0 = neutral-control median; activity change, % at 7.5 µM; actives 0.4% (n = 300,000); in the data active = activity change below about -75%, passing the limit was not always enough; inconclusive = no clear call, values can overlap the other calls;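 also: luminescence divided by OD600 gain over 9 h not by final OD600 alone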
# UBC13 inh: blocks human UBC13 polyubiquitin chain formation; P61088; TR-FRET; inhibition, % at 20 µM; actives 0.47% (n = 330,000); AID 485273; in the data active = inhibition above about 45%, passing the limit was not always enough; inconclusive = no clear call, values can overlap the other calls
# Target sequence (P61088 whole entry, looked up): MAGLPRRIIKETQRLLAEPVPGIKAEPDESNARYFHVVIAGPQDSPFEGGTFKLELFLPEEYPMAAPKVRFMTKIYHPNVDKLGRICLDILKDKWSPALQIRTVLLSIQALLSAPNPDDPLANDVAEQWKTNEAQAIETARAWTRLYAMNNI
# T cruzi inh: T. cruzi replication inhibition; T. cruzi beta-gal in NIH3T3, luminescence, 90 h; actives 1.4% (n = 300,000); inhibition, % (test concentration not listed); AID 1885;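 active = mean inhibition across valid replicates above about 55%, limit read from the data; inconclusive = mean below that limit but half or more replicates reach it; inactive = mean below it, under half of replicates reach it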;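 also: signal also drops with host cell toxicity which is not excluded here; 0% = plate median of DMSO wells and 100% = zero luminescence signal; higher percent means less beta-gal luminescence so fewer parasites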
#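 System: NIH/3T3 fibroblasts plus reporter T. cruzi. Medium: DMEM plus 2% FBS. Probe or stimulus: 5000 reporter trypomastigotes per well. Compound: single 50 nL compound addition per well in DMSO. Incubation: co-culture of at least 90 h after 3 h attachment. Detection: GalScreen β-gal luminescence, detergent lysis, 60 min. Evaluation: parasite load inhibition, %.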
# p-CIP stab down: p/CIP protein destabilization. Q05BA5. F442A p/CIP-EGFP cells, EGFP fluorescence, 16 h. decrease of EGFP signal, % at 10 µM. actives 0.01% (n = 290,000);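 active = EGFP signal decrease of at least 30% at 10 µM or well 3 SD below plate mean, unless failing retest; inactive = the rest, including hits failing retest or dose response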
# Starred values were filed as active, the others as inactive; u = inconclusive; x = no result given; ! = not confirmed by another sample. Shown are actives, neighbours in structure and some others; about 2.8% of the full set was active somewhere.
SMILES,PP1 counter,AI-2 QS modul,UBC13 inh,T cruzi inh,p-CIP stab down
NC(=S)N/N=C/c1ccccc1OCCSc1ccc(Cl)cc1,4,13,1,57*,-14
CCn1cc(CN2CCCC(C(=O)c3ccc(-c4ccccc4)cc3)C2)cn1 (stereo unspecified),4,12,14,65*,8
CCCCCC(=O)Nc1cccc(C2=NOC3(C2)C[C@@H](C(N)=O)N(C(=O)CC(c2ccccc2)c2ccccc2)C3)c1 (stereo partly specified),6,49,-12,76*,-8
C=CCOc1ccc(C2C(C(=O)c3ccc(C)o3)=C(O)C(=O)N2Cc2cccnc2)cc1 (stereo unspecified),23*,17,-22,-12,-22
CN(c1ccccc1)S(=O)(=O)c1cccc(NC(=O)Cc2n[nH]c(=O)c3ccccc23)c1,5,x,0,x,x
CCOC(=O)C1=C(N)N(c2cc(S(=O)(=O)N3CCOCC3)ccc2Cl)C(=O)C1,4,1,-2,-7,-6
Cc1cc(Cl)c(S(=O)(=O)N2CCN(c3ccc(F)cc3)CC2)cc1OCC(N)=O,-1,7,-9,5,1
CCOc1ccc(NC(=O)COc2ccccc2C(=O)NCc2ccccc2)cc1,2,x,8,x,x
O=C(/C=C/c1ccccc1Cl)NCCc1ccccc1,-2,-34,-14,22,-9
O=C(Nc1ccc(N2CCN(C(=O)c3ccc(Cl)cc3)CC2)cc1)c1ccc(Br)o1,5,34,-1,70*,-12
Cc1ccc(CNCc2cccnc2)cc1,4,11,1,-13,4
COc1ccc2cc1Oc1ccc(cc1)CC1c3c(cc(OC)c4c3Oc3cc5c(cc3O4)CCNC5C2)CCN1C (stereo unspecified),1,33,110*,66*,-9
O=c1[nH]c(-c2ccccn2)nc2sc(-c3ccccc3)cc12,x,29,x,55*,-5
Cc1c(C(=O)NCC2COc3ccccc3O2)oc2ccc(S(=O)(=O)N3CC(C)CC(C)C3)cc12 (stereo unspecified),-2,15,-1,63*,-10
Cc1cccc(/C=N\NC(=O)c2ccc(Cl)cc2)c1O,1,5,-1,64*,-3
O=C(NNC(=O)C1C2C=CC(C2)C1C(=O)O)c1ccccc1O (stereo unspecified),-6,10,15,3,3
CCCNC(=O)Cn1c(=O)/c(=C\c2ccc(-c3cccc([N+](=O)[O-])c3)o2)s/c1=C\C(=O)C(C)(C)C,16*,15,-68,34,-13
CNC(=S)N1N=C(c2ccc(Br)cc2)CC1c1ccc(Br)cc1 (stereo unspecified),2,53,-10,78*,4
COc1ccc(OCC(O)CN2CCC(CN3C(=O)c4cccc5cccc(c45)C3=O)CC2)cc1 (stereo unspecified),-2,23,30,33,x
Cc1ccc(NC(=S)N=Nc2c(O)[nH]c3ccccc23)cc1,-2,38,43,68*,4
COc1ccc(C2/C=C\CN(C(=O)Nc3ccccc3-c3ccccc3)CC(=O)N2Cc2ccc(F)cc2)cc1 (stereo unspecified),16*,-1,-1,36,2
Cc1ccc2nc(N3C(=O)C(O)=C(C(=O)c4cc5ccccc5o4)C3c3cccs3)sc2c1 (stereo unspecified),12,50,-16,-12,1
CCN(CC)c1cccc(OCC(=O)N2c3ccccc3CC2C)c1 (stereo unspecified),-4,x,9,x,x
NC(N)=N/N=C/c1ccc(Br)cc1,-4,13,-6,67*,5
O=C(Nc1cc(Cl)ccc1-n1cncn1)c1ccc([N+](=O)[O-])s1,0,u,-12,69*,-39
SMILES,PP1 counter,AI-2 QS modul,UBC13 inh,T cruzi inh,p-CIP stab down
Cc1cc(Cn2nc(C(=O)NCc3cccs3)cc2-c2ccccc2)on1,1,x,2,x,x
CC1CCCCC1NC(=O)COC(=O)c1ccc2c(=O)n3c(nc2c1)CCC3 (stereo unspecified),x,x,-9,x,x
O=C(CCC1CCCN(Cc2ccncc2)C1)NCc1ccc(F)c(F)c1 (stereo unspecified),-2,10,0,56*,-13
O=C(CSc1ccccc1)NCC1(N2CCCCC2)CCCCC1,-6,3,2,1,x
O=[N+]([O-])c1ccc(C[n+]2cc(-c3ccc(Cl)c(Cl)c3)n3c2CCCCC3)cc1,-3,6,10,20,-6
CN1C(=O)C(=O)/C(=C(/O)c2ccc(Br)cc2)C1c1cccc([N+](=O)[O-])c1 (stereo unspecified),7,8,1,-17,-2
C=CCOc1ccccc1CN1CCCN(C)CC1,3,9,0,4,-7
CCOC(=O)/C=C1\NC2(CCCCC2)Cc2cc(OC)c(OC)cc21,1,3,0,60*,x
Cc1ccc(S(=O)(=O)Nc2ccc(Cl)cc2)cc1NC(=O)c1cc2c(s1)CCCC2,5,26,9,75*,0
COc1cc(C2C=C(C34CC5CC(CC(C5)C3)C4)NC(=S)N2)cc(OC)c1OC (stereo unspecified),2,11,-7,24,-9
Cc1cc2nc(-c3ccc(SCc4ccc(C#N)cc4)nc3)[nH]c2cc1C,8,-1,-12,56*,-6
CC(=O)c1ccc(-c2ccc(/C=C(/Sc3n[nH]c(C)n3)C(=O)O)o2)cc1,16*,12,-51,3,-24
Cc1ccc2nc(N3C(=O)C(O)=C(C(=O)c4ccco4)C3c3ccc(O)cc3)sc2c1 (stereo unspecified),15*,41,-9,-20,-8
Cc1ccc(N(CC(=O)Nc2ccc(-c3nc4ccc(C)cc4s3)cc2)S(C)(=O)=O)cc1,-10,22,-17,7,-17
COc1cccc([C@@H]2CC=C(C(=O)O)[C@H](c3cccc(Cl)c3)N2S(=O)(=O)c2ccc(C)cc2)c1,-1,x,-28,x,x
CCOc1ccc(C(=O)Nc2nnc(S(=O)(=O)N(C)Cc3ccco3)s2)cc1,17*,23,-11,-14,0
O=C(Oc1c(CN2CCOCC2)cc(Cl)c2cccnc12)c1ccccc1,5,20,-5,38,12
CCOc1cccc(CN2CCCC(CCC(=O)NCc3ccccc3F)C2)c1O (stereo unspecified),-5,40,2,56*,-7
CN(C(=O)NC1CC(=O)N(c2ccc3c(c2)OCCO3)C1)c1ccccc1 (stereo unspecified),0,26,-1,-7,x
CC1CCN(C(=O)/C=C/c2ccc(C(C)(C)C)cc2)CC1,-1,-89*,-13,12,-8
O=C(NCc1ccccc1)C1=C[C@@H](c2coc3ccccc3c2=O)C[C@@H](OCc2ccc(CO)cc2)O1,0,2,43,24,-15
CCN(CC)CCCNC(=O)c1oc2ccc(S(=O)(=O)N3CC(C)CC(C)C3)cc2c1C (stereo unspecified),2,0,12,56*,-2
CC(=O)n1c(-c2ccccc2)c(CO)c2ccccc21,-2,-1,3,-1,-13
Cc1ccc(CNC(=O)NC2CCCCC2)cc1,-2,-89*,0,-12,-2
CN(C)CCNC(=O)C1CCN(S(=O)(=O)c2ccc3ccccc3c2)CC1,-10,-12,1,9,-6
COc1ccc(CC2(CO)CCN(CC3=Cc4cc(Cl)ccc4OC3)CC2)cc1,2,12,6,66*,-8
Cc1oc2c(c1C(=O)O)C(=O)c1ccccc1C2=O,-2,-83*,-56,3,-6
O=C(O)c1cc(S(=O)(=O)N2CC=C(c3ccccc3)CC2)ccc1O,3,x,-6,x,x

# Screening results (PubChem BioAssay)
